{"source": "ChEMBL document CHEMBL4513216", "about": "“Probing the Open Global Health Chemical Diversity Library for Multistage-Active Starting Points for Next-Generation Antimalarials” (ACS Infect Dis, 2020)", "data": [{"experiment": "Toxicity liver stage against HepG2, at 10uM", "assay_type": "cell-based", "design": "test concentration 10 uM, cell line HepG2-A16-CD81EGFP", "settings": "human, HepG2-A16-CD81EGFP cells; read-out: INHIBITION", "how_it_was_run": "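Uninfected HepG2-A16-CD81EGFP cells, 3 × 10^3 per well, 1536-well, plated on prespotted compound at 10 μM final, parasite-free screening media added to match infected plates; puromycin 10 μM positive, DMSO 0.5% negative; run in parallel with 48 h PbLuc assay at 37 °C, 5% CO2; viability by CellTiter-Glo luminescence, normalized to controls.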", "units": {"cytotoxicity at 10 µM": "%"}, "values": [{"smiles": "O=C(NCc1cc[nH]n1)N1CCCCC(N2CCCC2)C1", "note": "(stereo unspecified)", "cytotoxicity at 10 µM": -11.5}, {"smiles": "C[S+]([O-])c1ccc(NC(=O)CC2=CCCCC2)cc1", "note": "(stereo unspecified)", "cytotoxicity at 10 µM": 0.304}, {"smiles": "O=C([C@H]1C[C@H]2OCC[C@H]2N(Cc2ccco2)C1)N1CCCO1", "cytotoxicity at 10 µM": 8.73}, {"smiles": "Cc1cccc(-c2nc(CN3CCn4c(nnc4C4CC4)C3)no2)c1", "cytotoxicity at 10 µM": 3.33}, {"smiles": "CCN1CCn2c(C)cnc2C12CCN(C(=O)COC)CC2", "cytotoxicity at 10 µM": 6.5}, {"smiles": "COc1cccc(OC)c1-c1c[nH]c(C)n1", "cytotoxicity at 10 µM": -1.57}, {"smiles": "C[C@H]1C[C@@H]2CCN(C(=O)c3ccncc3)C[C@H]2O1", "cytotoxicity at 10 µM": -1.02}, {"smiles": "Clc1ccc(C2(NCc3noc(C4CC4)n3)CCCC2)cc1", "cytotoxicity at 10 µM": 13.3}, {"smiles": "COc1ccccc1N1CC(NC(=O)Cn2cc(C(C)C)nn2)CC1=O", "note": "(stereo unspecified)", "cytotoxicity at 10 µM": 11.5}, {"smiles": "CCc1nc(CNC(C)Cn2cccn2)cs1", "note": "(stereo unspecified)", "cytotoxicity at 10 µM": -4.67}, {"smiles": "CN(Cc1ccc([S+](C)[O-])cc1)c1ccccn1", "note": "(stereo unspecified)", "cytotoxicity at 10 µM": -7}, {"smiles": "CC(NCc1nnc2n1CCCC2)C(=O)N1CCc2sccc2C1", "note": "(stereo unspecified)", "cytotoxicity at 10 µM": -26.2}, {"smiles": "CC(C)COC(C)C(=O)NCc1ccc(-n2cncn2)nc1", "note": "(stereo unspecified)", "cytotoxicity at 10 µM": -5.65}, {"smiles": "Cc1ccc(S(=O)(=O)N2C[C@H]3C[C@H](NC(=O)c4ccnn4C)[C@H]3C2)cc1", "cytotoxicity at 10 µM": 85.2}, {"smiles": "COCC(c1ccccn1)N(C)C(=O)c1cc(-c2ccccc2O)n[nH]1", "note": "(stereo unspecified)", "cytotoxicity at 10 µM": -1.84}, {"smiles": "c1cnnc(N2CCCC2CNCc2nc(-c3ccoc3)no2)c1", "note": "(stereo unspecified)", "cytotoxicity at 10 µM": -18.7}, {"smiles": "COc1cccc2cc(CNC(=O)N3CCOC(C)(C)C3)oc12", "cytotoxicity at 10 µM": -14.8}, {"smiles": "Cc1nc(CN2CCOC(Cn3cccn3)C2)no1", "note": "(stereo unspecified)", "cytotoxicity at 10 µM": -11.6}, {"smiles": "COCC(=O)N1CCc2ccccc2C12CCNCC2", "cytotoxicity at 10 µM": -0.602}, {"smiles": "CN(c1ccncn1)C1CC2(CCN(C(=O)Cc3cccs3)C2)C1", "note": "(stereo unspecified)", "cytotoxicity at 10 µM": -5.97}, {"smiles": "Cc1ccc(CNC(=O)c2c[nH]nc2NC(=O)COCC2CC2)cc1", "cytotoxicity at 10 µM": 3.58}, {"smiles": "O=C(O)c1cc2c(nc1-c1ccsc1)CCN(C1CCOC1)CC2", "note": "(stereo unspecified)", "cytotoxicity at 10 µM": 15}, {"smiles": "CCn1cc2c(n1)C(COCC1CC1)CN(C(=O)c1ccsc1)C2", "note": "(stereo unspecified)", "cytotoxicity at 10 µM": 18.6}, {"smiles": "CC(C)C(C)n1nccc1NC(=O)Cn1cnc2ccccc21", "note": "(stereo unspecified)", "cytotoxicity at 10 µM": 10.8}, {"smiles": "CC(=O)N1CCC(NS(=O)(=O)c2cccnc2)CC1", "cytotoxicity at 10 µM": -2.73}, {"smiles": "Cc1ccc(F)c(S(=O)(=O)NCCc2nnc[nH]2)c1", "cytotoxicity at 10 µM": 3.16}, {"smiles": "Cc1csc(C(=O)N2CCC3(CC(N(C)c4ccncn4)C3)C2)c1", "note": "(stereo unspecified)", "cytotoxicity at 10 µM": -11.2}, {"smiles": "Cc1nc(Cn2c3c(ccc2=O)CC(NC(C)C)CC3)cs1", "note": "(stereo unspecified)", "cytotoxicity at 10 µM": 6.39}, {"smiles": "Cc1ccc(C(=O)NCC2CCN(C)c3ccccc32)c(=O)[nH]1", "note": "(stereo unspecified)", "cytotoxicity at 10 µM": 12.6}, {"smiles": "Cc1ccc2[nH]c(CO[C@H]3CN(c4ccc(C#N)cn4)C[C@H]3F)nc2c1", "cytotoxicity at 10 µM": -1.6}, {"smiles": "C/C(=C\\c1ccco1)CN(C)C(C)Cc1cc(C)ccn1", "note": "(stereo unspecified)", "cytotoxicity at 10 µM": 0.277}, {"smiles": "NS(=O)(=O)CCN1CCOC(c2ccc(Cl)cc2)C1", "note": "(stereo unspecified)", "cytotoxicity at 10 µM": -0.317}, {"smiles": "O=C(CCS(=O)(=O)C1CCCC1)N1CCCC(n2ccnc2)C1", "note": "(stereo unspecified)", "cytotoxicity at 10 µM": -0.968}, {"smiles": "CC(=O)c1cc2ncc(C(=O)NC3CCCCC3)cc2[nH]1", "cytotoxicity at 10 µM": 0.0039}, {"smiles": "c1ccc(-c2cc(CNCCCN3CCCCC3)c3nnnn3c2)cc1", "cytotoxicity at 10 µM": -30.6}, {"smiles": "CSCC(=O)N(C)Cc1ccccc1", "cytotoxicity at 10 µM": -2.34}, {"smiles": "COCCN(C(=O)c1c[nH]c2ncccc12)C1CCCC1", "cytotoxicity at 10 µM": -3.08}, {"smiles": "NC(=O)c1cc(C2CC2)nc2ccc(F)cc12", "cytotoxicity at 10 µM": 3.87}, {"smiles": "CCOCCCNC(=O)C(NC(=O)Cc1cccs1)c1ccccc1", "note": "(stereo unspecified)", "cytotoxicity at 10 µM": 12.3}, {"smiles": "CC1c2ncc(CN3CCN(C)CC3)n2CCN1Cc1ccsc1", "note": "(stereo unspecified)", "cytotoxicity at 10 µM": 6.58}, {"smiles": "COc1ncccc1CNC(=O)c1csc(Br)c1", "cytotoxicity at 10 µM": -8.03}, {"smiles": "CC(=O)NCC1CCCN(Cc2nc(Cc3ccccc3F)no2)C1", "note": "(stereo unspecified)", "cytotoxicity at 10 µM": -11.1}, {"smiles": "CCN(CC)C(=O)c1ccn(COc2ccc(F)cc2F)n1", "cytotoxicity at 10 µM": 7.61}, {"smiles": "COc1ccccc1CN1C[C@@H](F)[C@@H](OCc2nc3ccccc3[nH]2)C1", "cytotoxicity at 10 µM": 9.55}, {"smiles": "COc1ccc(CNc2c(N3CCN(C)CC3)c(=O)c2=O)cc1", "cytotoxicity at 10 µM": 2.4}, {"smiles": "CCc1noc(CC)c1CC(=O)N1CCN(C(=O)C2CCCC2)CC1", "cytotoxicity at 10 µM": -4.78}, {"smiles": "CC(C)n1nc2c(cc1=O)CN(CCOc1ccccc1C#N)CC2", "cytotoxicity at 10 µM": 13.7}, {"smiles": "Cc1cc(F)ccc1OC1(C(=O)O)CCN(Cc2nccn2C)CC1", "cytotoxicity at 10 µM": 0.334}, {"smiles": "CCCc1noc(CCC(=O)N2CCCC2c2ccc(OC)cc2)n1", "note": "(stereo unspecified)", "cytotoxicity at 10 µM": -0.403}, {"smiles": "CCc1nc(CN2CCCN(C(=O)c3cncnc3C)CC2)cs1", "cytotoxicity at 10 µM": -7.95}, {"smiles": "CCN(C(=O)CSc1ccc(C(F)(F)F)cn1)C1CC1", "cytotoxicity at 10 µM": 7.77}, {"smiles": "CCc1ncc(CN(C)C2CCN(C(C)C)CC2)cn1", "cytotoxicity at 10 µM": -3.91}, {"smiles": "Cc1nc2c(c(C)c1CC(=O)Nc1ccnn1C(C)C)c(=O)[nH]n2C", "cytotoxicity at 10 µM": 13}, {"smiles": "CC1CC(=O)c2cc(C(=O)N3CCc4ccccc43)c(=O)[nH]c2C1", "note": "(stereo unspecified)", "cytotoxicity at 10 µM": -5.67}, {"smiles": "CC(c1ncc(C(C)(C)C)o1)N1CCN(Cc2ccncc2)CC1", "note": "(stereo unspecified)", "cytotoxicity at 10 µM": -12.3}, {"smiles": "CCSc1nnc(CCNC(=O)OC(C)(C)C)o1", "cytotoxicity at 10 µM": -25.9}]}]}
